These results are taken from ChEMBL document CHEMBL4229342, “Synthesis of novel proxyphylline derivatives with dual Anti-Candida albicans and anticancer activity” (Eur J Med Chem, 2018).

A word on the EC50: it is the concentration giving half of the maximal effect. Lower therefore signals an effect from little substance. As usually defined, the MFC is the lowest tested concentration that kills the fungus rather than only halting it.

The subject of one series is CCRF-CEM. Put plainly: Antiproliferative activity against human CCRF-CEM cells after 72 hrs by MTT assay. The series is classed as functional, cell-based. In outline:
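EC50 was derived from a repeat 72 h MTT assay in CCRF-CEM or MCF-7 cells. It is the concentration killing 50% of tumour cells compared with control cells incubated without inhibitor in 0.5% DMSO.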
On the technique in general: Tetrazolium dyes change colour on reduction, which living cells bring about.

In series [1] the test system is Candida albicans. Put plainly: Induction of apoptosis in Candida albicans ATCC 90028 protoplast assessed as early apoptotic cells at 20 uM after 48 hrs Annexin V-FITC/propidium iodide staining based flow cytometric analysis (reference value: 3.00 +/- 1.65%). The series is classed as functional. In general terms: In flow cytometry, cells or beads pass a laser one at a time.

For series [2], the system named is Candida albicans. Put plainly: Induction of apoptosis in Candida albicans ATCC 90028 protoplast assessed as late apoptotic cells at 20 uM after 48 hrs Annexin V-FITC/propidium iodide staining based flow cytometric analysis (reference value: 0.3 +/- 0.30%). Type of series: functional.
Series [3] concerns Candida albicans. Put plainly: Antifungal activity against Candida albicans ATCC 90028 assessed as reduction in cell viability at 8 uM at after 48 hrs in presence of ergosterol by XTT assay. The series is classed as functional.
Series [4] relates to Candida albicans. The series can be described thus: Antifungal activity against Candida albicans ATCC 90028 infected in Galleria mellonella larvae infected with 20 uM compound pre-treated cell suspensions assessed as cocoon formation incubated in dark for 144 hrs at 30 degC and measured every 24 hrs (reference value: 65%). The series is classed as organism-based.
Another series concerns Galleria mellonella. The series can be described thus: Toxicity in Candida albicans ATCC 90028 infected Galleria mellonella larvae infected with 20 uM compound pre-treated cell suspensions assessed as improvement in larvae health index scores incubated in dark for 144 hrs at 30 degC and measured every 24 hrs. The series is classed as organism-based. As to conditions: in vivo.

For series [5], the system named is Candida albicans. The series can be described thus: Antifungal activity against Candida albicans ATCC 90028 infected in Galleria mellonella larvae infected with 20 uM compound pre-treated cell suspensions assessed as reduction in fungal cell nodules in dark for 144 hrs at 30 degC and measured every 24 hrs by hematoxylin and eosin staining-based light microscopic analysis. The series is classed as functional, organism-based.

Series [6] has as its system Candida albicans. The series can be described thus: Antibiofilm activity in Candida albicans ATCC 90028 assessed as increase in chitin distribution within biofilm cells at 20 uM after 18 hrs by calcofluor white staining-based confocal laser scanning microscopic analysis. The series is classed as functional, organism-based.
The subject of series [7] is Candida albicans. Put plainly: Antibiofilm activity in Candida albicans ATCC 90028 assessed as cell membrane lysis at 20 uM after 18 hrs by acridine orange/ethidium bromide staining-based confocal laser scanning fluorescence microscopic analysis. Type of series: functional, organism-based. In outline:
(§1)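 Unfixed biofilm cells were dual-stained in situ with acridine orange and ethidium bromide, each at 100 µg/mL. Confocal fluorescence and DIC imaging scored green AO nuclei, crescent-shaped chromatin, reddish-orange late apoptotic/necrotic cells and EB uptake, against untreated control biofilm. […]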

Series [8] relates to Candida albicans. Put plainly: Antibiofilm activity in Candida albicans ATCC 90028 assessed as early apoptotic morphological changes by measuring crescent-shaped nuclei at 20 uM after 18 hrs by acridine orange/ethidium bromide staining-based confocal laser scanning fluorescence microscopic analysis. The series is classed as functional. In outline: as §1
For series [9], the system named is Candida albicans. Put plainly: Disruption of cell wall in Candida albicans SC5314 assessed as decrease in chitin level by measuring chitin mean staining index at 0.07 uM after 18 hrs by calcofluor white staining-based flow cytometric analysis (reference value: 496 +/- 51). Type of series: functional.
In series [10] the test system is Candida albicans. The series can be described thus: Induction of apoptosis in Candida albicans ATCC 90028 planktonic forms assessed as increase in DNA damage at 4 ug/ml by ethidium bromide staining based gel electrophoresis and confocal laser scanning microscopy. The series is classed as functional, organism-based.
The test system of series [11] is Candida albicans. Put plainly: Effect on dilpoid nuclei level in Candida albicans ATCC 90028 planktonic forms at 16 ug/ml by ethidium bromide staining based gel electrophoresis and confocal laser scanning microscopy. Type of series: functional, organism-based.
Series [12] deals with Candida albicans. Put plainly: Induction of apoptosis in Candida albicans ATCC 90028 planktonic forms assessed as accumulation at subG1 phase at 4 to 16 ug/ml by ethidium bromide staining based gel electrophoresis and confocal laser scanning microscopy. Type of series: functional, organism-based.
Series [13] deals with Candida albicans. The series can be described thus: Fungicidal activity against Candida albicans ATCC 90028 assessed as reduction in cell viability in RPMI medium in presence of sorbitol. Type of series: functional.
Series [14] has as its system Candida albicans. The series can be described thus: Fungicidal activity against Candida albicans ATCC 90028 assessed as reduction in cell viability in RPMI medium in absence of sorbitol. Type of series: functional.
The subject of series [15] is Candida albicans. Put plainly: Induction of chitinase release in Candida albicans ATCC 90028 assessed as p-nitrophenyl release from N-acetyl-beta-D-glucosaminide at 20 uM by chitinolytic activity assay. Type of series: functional, organism-based.
The subject of series [16] is Candida albicans. Put plainly: Induction of exochitinase release in Candida albicans ATCC 90028 assessed as p-nitrophenyl release from chitobioside substrate C at 20 uM by chitinolytic activity assay. The series is classed as functional, organism-based.
Series [17] relates to Candida albicans. Put plainly: Induction of apoptosis in Candida albicans ATCC 90028 protoplast assessed as viable cells at 248 uM after 48 hrs Annexin V-FITC/propidium iodide staining based flow cytometric analysis (reference value: 96.38 +/- 2.05%). The series is classed as functional.
Series [18] concerns Candida albicans. The series can be described thus: Induction of apoptosis in Candida albicans ATCC 90028 protoplast assessed as early apoptotic cells at 248 uM after 48 hrs Annexin V-FITC/propidium iodide staining based flow cytometric analysis (reference value: 3.00 +/- 1.65%). The series is classed as functional.
Series [19] deals with Candida albicans. Put plainly: Induction of apoptosis in Candida albicans ATCC 90028 protoplast assessed as late apoptotic cells at 248 uM after 48 hrs Annexin V-FITC/propidium iodide staining based flow cytometric analysis (reference value: 0.3 +/- 0.30%). The series is classed as functional.
In series [20] the test system is Candida albicans. The series can be described thus: Antifungal activity against Candida albicans ATCC 90028 assessed as reduction in cell viability at 38 uM after 48 hrs in presence of ergosterol by XTT assay. Type of series: functional.
In series [21] the test system is Candida albicans. Put plainly: Antifungal activity against Candida albicans ATCC 90028 infected in Galleria mellonella larvae infected with 31 uM compound pre-treated cell suspensions assessed as larvae survival incubated in dark for 144 hrs at 30 degC and measured every 24 hrs (reference value: 80%). The series is classed as functional.
For series [22], the system named is Candida albicans. Put plainly: Antifungal activity against Candida albicans ATCC 90028 infected in Galleria mellonella larvae infected with 31 uM compound pre-treated cell suspensions assessed as reduction in fungal cell nodules in dark for 144 hrs at 30 degC and measured every 24 hrs by hematoxylin and eosin staining-based light microscopic analysis. Type of series: functional, organism-based.

The subject of series [23] is Candida albicans. The series can be described thus: Antifungal activity against Candida albicans ATCC 90028 infected in Galleria mellonella larvae infected with 31 uM compound pre-treated cell suspensions assessed as reduction in fungal burden in dark for 144 hrs at 30 degC and measured every 24 hrs by hematoxylin and eosin staining-based light microscopic analysis. Type of series: functional, organism-based.

In series [24] the test system is Candida albicans. Put plainly: Antibiofilm activity in Candida albicans ATCC 90028 assessed as early apoptotic morphological changes by measuring crescent-shaped nuclei at 248 uM after 18 hrs by acridine orange/ethidium bromide staining-based confocal laser scanning fluorescence microscopic analysis. Type of series: functional. In outline: as §1
For series [25], the system named is Candida albicans. The series can be described thus: Antibiofilm activity in Candida albicans ATCC 90028 assessed as late apoptotic morphological changes by measuring reddish-orange fluorescence at 248 uM after 18 hrs by acridine orange/ethidium bromide staining-based confocal laser scanning fluorescence microscopic analysis. The series is classed as functional, organism-based. In outline:
as §1

The test system of series [26] is Candida albicans. The series can be described thus: Effect on dilpoid nuclei level in Candida albicans ATCC 90028 planktonic forms at 128 ug/ml by ethidium bromide staining based gel electrophoresis and confocal laser scanning microscopy. Type of series: functional, organism-based.
Series [27] relates to Candida albicans. Put plainly: Effect on dilpoid nuclei level in Candida albicans ATCC 90028 planktonic forms at 0.03 ug/ml by ethidium bromide staining based gel electrophoresis and confocal laser scanning microscopy. Type of series: functional, organism-based.

In brackets after ≈: the same amount, converted by molar mass. Activity calls are given as the source filed them. No cut-off for these calls is given here.

With `CC(Cn1cnc2c1c(=O)n(C)c(=O)n2C)OCc1cn(CCCn2nc3c(Br)c(Br)c(Br)c(Br)c3n2)nn1` (centres undefined), the half-maximal effective concentration (EC50) in the series on CCRF-CEM is 6.5 µM. Further, the Activity in the series with Candida albicans [1] was 2.87%; with Candida albicans [2] it was 0.22%; in the series on Candida albicans [3], 68%; with Candida albicans [4] it was 98%; with Galleria mellonella, “Toxic”. The outcome in the series with Candida albicans [5], in the series with Candida albicans [6], in the series on Candida albicans [7] and in the series on Candida albicans [10] was Active. Further, in the series on Candida albicans [8], the “fold change (FC)” value is reported as 2. Moreover, the Activity_index in the series with Candida albicans [9] is reported as 53. In addition, the outcome with Candida albicans [11], with Candida albicans [12], in the series with Candida albicans [15] and in the series with Candida albicans [16] was inactive. In addition, the MFC in the series with Candida albicans [13] was found to be 10 µM; with Candida albicans [14], 5 µM (≈ 3.97 µg/mL).
On to `CC(CN1c2ccccc2Sc2ccccc21)OC(=O)OC(C)Cn1cnc2c1c(=O)n(C)c(=O)n2C` (centres undefined), for which the Activity with Candida albicans [17] is listed as 2.8%; in the series on Candida albicans [18], 1.2%; with Candida albicans [19] it was 0.1%; in the series on Candida albicans [20] it was 92%. Moreover, the survival at 31 µM in the series with Candida albicans [21] turned out to be 95%. For the same molecule, the outcome in the series with Candida albicans [22], in the series with Candida albicans [23] and with Candida albicans [25] was Active. Besides, the “fold change (FC)” value with Candida albicans [24] was 2. Besides, the outcome with Candida albicans [26] and in the series with Candida albicans [27] was inactive.
